Assay results from different studies.
Lines come from different studies, so protocols differ.
Target: Serine/threonine-protein kinase PAK 2 (PAK2, Homo sapiens, UniProt Q13177)

For `CO[C@@H]1[C@H](N(C)C(=O)c2ccccc2)C[C@H]2O[C@]1(C)n1c3ccccc3c3c4c(c5c6ccccc6n2c5c31)C(=O)NC4`, the inhibition was 28% (enzyme activity; inhibitor; 1 µM).
The inhibition of `Cc1cc(O)c(-c2ccc([C@@H](C)CN(C)C)cc2)c2c1[nH]c(=O)c1sccc12` is reported as -5.59% (cell-free assay; inhibitor; 0.1 µM; lysate).
With `CCCCC(=O)Nc1ccc(-c2ccc3ncn(CCC)c(=O)c3c2)cn1` the remaining binding was 91% (binding; competition with immobilised ligand; 0.5 µM).
`C#Cc1cnc(Nc2ccnc(CO)c2)nc1Nc1ccccc1S(C)(=O)=NC#N` (stereo not shown) gave a remaining signal of 48% (cell-free assay; 1 µM).
`C1=C/COCc2cc(ccc2OCCN2CCCC2)Nc2nccc(n2)-c2cccc(c2)COC/1` has a remaining binding of 94% (binding; 0.1 µM).
`C=CC(=O)N1CCC([C@@H]2CCNc3c(C(N)=O)c(-c4ccc(Oc5ccccc5)cc4)nn32)CC1` gave an inhibition of 23% (enzyme activity; inhibitor; 1 µM).
`CN1CCN(C(=O)c2ccc(NC(=O)Nc3ccc(N(C)c4ccnc(Nc5ccc(CS(C)(=O)=O)cc5)n4)cc3)cc2)CC1` gave a remaining binding of 50% (binding; 1 µM).
`N#Cc1ccc(NC(=O)Nc2ccccc2)cc1` gave a remaining binding of 82% (cell-free assay; competition with immobilised ligand; 25 µM).
The remaining binding of `COc1ccc2oc(-c3ccc4nc(N)oc4c3)c/c(=N\c3ccccc3NC(=O)CCN)c2c1` is reported as 98% (binding; 1 µM).
With `C[C@H]1CC[C@H](n2c3cnccc3c3cnc(Nc4ccc5c(n4)CCN(C(=O)CO)C5)nc32)CC1` the remaining signal was 76% (cell-free assay; 1 µM).
